Screening data: PubChem BioAssay, several laboratories
Beta apoptosis: inhibitors of cytokine-induced beta cell apoptosis, primary screen, luminescence | 300,000 compounds, 0.8% hits | protection from apoptosis, % (test concentration not listed) | AID 435005, 2010 | INS-1E cytokine-induced death, ATP luminescence, 48 h; percent of positive-control rescue, neutral wells zero;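 active = Every replicate reaches about 75%, or at least half do and their mean reaches it too, limit read from the data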;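 note: 0% = cytokine-treated negative control wells and 100% = positive control rescue; higher means more ATP so stronger rescue from cytokine killing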
WT yeast gro inh: growth inhibition of WT strain, primary screen, mitochondrial fusion inhibitor project, WT and mutant strains, chemical genetic | 190,000 compounds, 2.1% hits | AID 1362, 2008 | mitochondrial fusion phenotypic screen | inhibition, % at 10 µM; in the data active = inhibition above about 58%; tested in S. cerevisiae
SUMO Mot1 rescue: yeast Mot1-301 growth rescue at high temperature, primary screen, SUMOylation pathway inhibitor project, S. cerevisiae, ATP luminescence, 38.5C | S. cerevisiae Mot1-301 growth rescue; percent above DMSO median, 100 means doubled | growth rescue, % at 18.8 µM | 320,000 compounds, 1% hits;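 active = every valid replicate shows activation above 250% relative to neutral control wells; inactive = the rest, any valid replicate at or below 250%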;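 note: OY570 slx delta 5 strain wells were the positive control but not used for scaling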
Efflux pump inh: inhibitors of Candida efflux pumps in yeast, primary screen, S. cerevisiae, Nile Red, multiplex. S. cerevisiae Candida pump triplex. inhibition, % at 10 µM. 330,000 compounds, 0.44% hits;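 active = plate passing quality check with inhibition over a set limit, or well fluorescence over plate mean plus 4 SD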;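 note: Nile Red retained in pooled yeast measured as flow cytometry median fluorescence; 0% = buffer negative control and 100% = Enniatin B positive control; higher means more Nile Red kept so more efflux inhibition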
CSC inhib: cancer stem cell viability inhibitors, primary screen, luminescence; cancer stem cell-like cells viability; inhibition, % at 7.5 µM; 300,000 compounds, 1.1% hits; in the data active = inhibition above about 75%; tested in HMLE shEcad cells
T cruzi inh: inhibitors of intracellular T. cruzi growth, primary screen, luminescence, NIH3T3 host cells. AID 1885, 2009. 300,000 compounds, 1.4% hits. inhibition, % (no concentration beside the values). T. cruzi beta-gal in NIH3T3, 90 h;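 active = mean inhibition across valid replicates above about 55%, limit read from the data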;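 note: signal also drops with host cell toxicity which is not excluded here; 0% = plate median of DMSO wells and 100% = zero luminescence signal; higher percent means less beta-gal luminescence so fewer parasites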
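System: mouse NIH/3T3 fibroblasts infected with β-gal-expressing T. cruzi Tulahuen C4 / Input: NIH/3T3 cells, 5,000 per well / Buffer or medium: Low-serum DMEM with 2% FBS / Probe or stimulus: 5000 reporter trypomastigotes per well / Schedule: ≥90 h infection period, 3 h prior cell attachment / Measured by: GalScreen luminescence, 60 min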
Yeast Mot1 SUMO: growth restoration of Mot1-301 yeast on galactose, dose response, SUMO pathway inhibitor project, whole organism, S. cerevisiae, ATP luminescence, cherry-picked samples; shares compounds with SUMO Mot1 rescue; S. cerevisiae Mot1-301 galactose growth, 24 h; -100 = growth of slx-deleted rescue strain; growth activity, percent, % at 42 µM; 2,300 tested, under 10 active; AID 493004, 2010;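 active = Signal drops as the depositor expects, and the fitted half-maximal dose is no more than ten times the top valid tested dose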;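 note: more negative values mean stronger growth rescue toward the control strain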
* hit, by the source's call; ? = inconclusive; . = not tested or not shown; + = active, no number. Rows were chosen to be rich in hits. Some 4.8% of all compounds tested hit in one or more screens of this group.

SMILES | Beta apoptosis | WT yeast gro inh | SUMO Mot1 rescue | Efflux pump inh | CSC inhib | T cruzi inh | Yeast Mot1 SUMO
CSCC[C@H](NC(=O)N1CCn2c1nc1ccccc12)C(=O)NCc1ccc(C)cc1 | -7 | . | 4 | 0 | -10 | 18 | .
COc1ccccc1CNC(=O)CN(c1ccc(C)cc1)S(=O)(=O)c1c(C)n[nH]c1C | 1 | -3 | 912* | 0 | 2 | -5 | -1
Cc1onc(C(=O)Nc2c(C)n(C)n(-c3ccccc3)c2=O)c1[N+](=O)[O-] | 0 | . | -3 | 0 | -5 | 1 | .
CCOC(=O)C1=C(c2ccccc2)N=C2SCC(=O)N2C1c1ccc(OC)c(OC)c1 (stereo not given) | -2 | -9 | 11 | 0 | 10 | -21 | .
COc1ccc(N(CC(=O)NCc2ccco2)C(=O)CCC(=O)Nc2ccccn2)cc1 | . | . | . | . | . | -2 | .
COc1cc(/C=C2/C(=O)NN(c3ccc(Cl)cc3)C2=O)cc(Br)c1O | -10 | . | 53 | 0 | -1 | 4 | .
CCCn1c(CN(C)Cc2ccccc2)nc2c1c(=O)n(C)c(=O)n2C | 59 | -4 | -6 | 0 | -15 | 13 | .
COCc1ccc(C(=O)N2CCCC(C(=O)c3cc(F)ccc3F)C2)s1 (stereo not given) | . | -4 | -5 | 1 | 11 | 1 | .
COc1ccccc1NC(=O)CSc1nc(O)c(Cc2ccccc2)c(=O)[nH]1 | -10 | 15 | + | 0 | -2 | -20 | 1
Cc1ccc(S(=O)(=O)NCCS(=O)(=O)N2CCN(c3ccc(F)cc3)CC2)cc1 | 4 | . | 543* | 0 | -10 | 1 | 2
COc1ccc2[nH]cc(CCNS(=O)(=O)c3ccc(C)cc3)c2c1 | -11 | . | 484* | 0 | -3 | -10 | 0
CC1(C)Cc2nc3sc4c(OCc5ccccc5)ncnc4c3cc2CO1 | 13 | 29 | + | 0 | 51 | 0 | 1
Cc1ccc(C)c(NC(=S)NC(=O)c2cncc(Br)c2)c1 | -1 | . | 571* | 0 | -20 | 13 | 0
Cc1ccc(NC(=S)NNC(=O)c2ccc(N3CCOCC3)c([N+](=O)[O-])c2)cc1C | . | -19 | 366* | 0 | . | -19 | 0
O=C1CCC(/C=C/c2ccccc2)=NN1Cc1ccc(Cl)c(Cl)c1 | -17 | 38 | 659* | 0 | -11 | -2 | 0
COc1ccc(C(CC(=O)c2ccccc2)CC(=O)c2ccccc2)cc1 | -3 | . | 0 | 0 | -8 | 13 | .
CCCN(C(=O)COC(=O)Cn1c(=O)oc2ccccc21)c1c(N)n(Cc2ccccc2)c(=O)[nH]c1=O | . | . | -1 | 0 | 5 | -1 | .
Cc1ccc(NC(=O)Cc2nnc(SCC(=O)NC3=NCCS3)n2C)cc1 | -3 | . | -12 | 0 | 7 | 1 | .
O=C1c2nccnc2C(=O)N1c1ccc(C(F)(F)F)cc1 | 3 | -11 | 588* | 0 | 3 | 0 | -1
CCN(CC)CCN1C(=O)C(=O)/C(=C(/O)c2cnn(-c3ccccc3)c2C)C1c1cccnc1 (stereo not given) | -5 | -1 | 3 | 0 | 5 | -4 | .
Cc1[nH]c2ccccc2c1/C=N/NC(=O)c1cccc(Br)c1 | -4 | . | 497* | 0 | -10 | -1 | 0
CCN(CC)C(=O)c1ncn(C)c1C(=O)N(CC)CC | -8 | . | 0 | 0 | -11 | . | .
O=c1c2ccccc2ncn1-c1ccc(Cl)cc1[N+](=O)[O-] | 5 | 1 | -23 | 0 | -10 | 19 | .
C/C(=N\Nc1ccc2nncn2n1)c1ccc(Cl)s1 | 3 | . | 8 | 0 | -10 | 14 | .
O=C(CSc1nnc(CNC(=O)c2ccco2)o1)Nc1nc2ccccc2s1 | 3 | 9 | + | 0 | 1 | -14 | 1
SMILES | Beta apoptosis | WT yeast gro inh | SUMO Mot1 rescue | Efflux pump inh | CSC inhib | T cruzi inh | Yeast Mot1 SUMO
COc1ccc(C(=O)NCCSc2ccc(C)cc2)cc1 | -7 | 1 | 470* | 0 | . | 21 | 0
Cc1ccc(NC(=S)N2CCN(Cc3ccc4c(c3)OCO4)CC2)c(C)c1 | -10 | . | 378* | 0 | 25 | -10 | 0
Cc1sc(NC(=O)c2ccco2)c(C(c2ccc(F)cc2)N2CCN(C)CC2)c1C (stereo not given) | -5 | 95* | 405* | 0 | -1 | 8 | -1
C/C(=N\NC(=O)C1CC1)c1ccc(OC(F)F)cc1OC(F)F | . | . | -17 | 0 | -13 | -7 | .
Cc1ccc(Cn2c(=O)c3ccccc3n3nc(C)cc23)cc1 | 0 | 9 | -17 | 0 | 8 | 15 | .
CC(=O)N/C(=C\c1ccccc1)C(=O)OCC(=O)c1ccccc1 | -3 | . | 679* | 0 | 12 | -7 | 0
COC(=O)c1ccc2[nH]c(C(C)(C)O)c(C)c2c1 | -14 | . | 684* | 0 | 0 | 4 | 0
S=C1NC[C@H](CC2CCCCC2)N1CCCCC1CCCCC1 | 3 | . | -5 | 0 | -27 | 1 | .
NC(=O)c1cccc2cc3ccccc3cc12 | . | 3 | 625* | 0 | 6 | -7 | 1
CSc1nncc(/C(C)=N\Nc2cccc(C)c2)n1 | 8 | -3 | 366* | 0 | 19 | 4 | -1
Clc1ccccc1-c1ccc2ncnc(NCc3cccs3)c2c1 | 2 | . | 411* | 0 | . | . | -3
COc1ccc(N2CCN(C(c3cccs3)C(C)NS(C)(=O)=O)CC2)cc1 (stereo not given) | 6 | 2 | 379* | 0 | -18 | -33 | 1
Cc1ccc2c(C)c(C(=O)N3CCN(c4ncccn4)CC3)oc2c1C | . | . | . | . | . | 4 | .
CC1=C/C(=N\OS(=O)(=O)c2ccccc2)C(C(C)C)=CC1=O | ? | 98 | 413* | 0 | 62 | . | -3
Cc1ccc(NC2CCCN(C(=O)c3cccc(-c4ncc[nH]4)c3)C2)cc1C (stereo not given) | 2 | . | 44 | 0 | -1 | 8 | .
CC(C)(C)OC(=O)N1CCC2(CC1)Oc1ccc(F)cc1C(=O)C21CC(c2ccc(Cl)cc2)=NO1 (stereo not given) | -6 | . | -25 | 0 | 12 | 2 | .
O=C1CS/C(=N/N=C2CCCC2)N1 | 5 | 0 | -5 | 1 | -13 | -17 | .
Cn1cccc1CC(=O)N/N=C/c1cccc([N+](=O)[O-])c1 | 3 | -2 | 409* | 0 | -10 | -3 | 0
Cc1ccc(S(=O)(=O)NC2CCCc3ccccc32)cc1C (stereo not given) | -3 | -12 | 1 | 0 | 1 | 9 | .
CCCCn1c2c(c(=O)n(C)c1=O)C(c1ccc(OC)cc1)N1CCCCCC1=N2 (stereo not given) | 0 | 12 | + | 0 | 9 | 16 | 0
COc1ccc(NC(=O)CCCc2nnc3n(C)c(=O)c4sccc4n23)cc1 | -11 | . | -6 | 0 | 0 | -12 | .
